Experimental data gathered from unrelated publications.
Lines come from different studies, so protocols differ.
Target: Tyrosine-protein kinase Lck (LCK, Homo sapiens, UniProt P06239)
Read-out: enzyme activity
Mode: inhibitor

SMILES	test	setting	remaining activity
COc1cc2c(N3CCN(C(=O)Nc4ccc(OC(C)C)cc4)CC3)ncnc2cc1OCCCN1CCCCC1	–	0.5 µM	87.1%
Cc1cnc(NC2CCOCC2)nc1-n1cnc(C(=O)NC(CN)c2cc(F)cc(Cl)c2)c1 (centres unmarked)	radiometric	1 µM	100%
Cc1ccc(NC(=O)c2ccc(CN3CCN(C)CC3)cc2)cc1Nc1nccc(-c2cncc(-c3oncc3C)c2)n1	–	0.5 µM	≤ 50%
COc1cc(Cl)c(C(=O)N[C@@H](CN[C@H]2CC[C@@H](N)CC2)Cc2ccc(C#N)cc2)cc1-c1ccc(CN[C@H](C)c2ccc(C)cc2)o1	–	1 µM	75%
O=C1NC(=O)c2cc(Nc3ccc(F)cc3)c(Nc3ccc(F)cc3)cc21	–	0.5 µM	98.4%
Nc1nc(Nc2ccccc2)sc1C(=O)c1c(F)cccc1F	–	10 µM	49%
Cc1ccc(NC(=O)c2ccc(C)c(C(F)(F)F)c2)cc1C#Cc1nn(C2CCC(O)CC2)c2ncnc(N)c12 (centres unmarked)	–	10 µM	0%
CCN(CC)c1ccc(C2=NNC(=O)CC2C)cc1[N+](=O)[O-] (centres unmarked)	–	10 µM	118%
Nc1ncnc2occ(-c3ccc(NC(=O)Nc4cc(C(F)(F)F)ccc4F)cc3)c12	–	20 µM	0.1%
Cc1[nH]c(/C=C2\C(=O)Nc3ccc(F)cc32)c(C)c1C(=O)N[C@H]1CCN(C(=O)N(C)C)C1	–	1 µM	42%
Cc1sc(C(=O)NC2COC2)cc1-n1cc(NC(=O)Nc2c(F)cccc2Cl)cn1	–	10 µM	46.5%
O=C1Nc2ccc(Cl)cc2C1=Cc1cc(Cl)c(O)c(Cl)c1	–	0.5 µM	88.2%
COc1cc(Nc2cnc(C#N)c(O[C@H](C)CN(C)C)n2)ncc1-c1cnn(C)c1	radiometric	1 µM	60%
Oc1cccc(-c2nc(N3CCOCC3)c3oc4ncccc4c3n2)c1	–	0.5 µM	98%
CCCOc1ccc(OC)c(F)c1C(=O)c1ccc(C(=O)N[C@@H]2CNC[C@H]2NC(=O)c2ccc3[nH]ncc3c2)cc1	–	10 µM	21%
Nc1nc(NC2CCCCC2)sc1C(=O)c1ccccc1	–	10 µM	86%
COc1cc(Nc2c(C#N)cnc3cc(OCCCN4CCN(C)CC4)c(OC)cc23)c(Cl)cc1Cl	–	0.5 µM	1.88%
CC(C)(C)c1nc2c(s1)c1nc(N)ncc1c1ccc(NS(=O)(=O)c3c(F)cccc3F)c(F)c12	radiometric	1 µM	80%
Oc1cccc(-c2nc(N3CCOCC3)c3oc4ncccc4c3n2)c1	–	10 µM	85%
O=c1c2ccccc2[nH]c(=S)n1CCN1CCC(=C(c2ccc(F)cc2)c2ccc(F)cc2)CC1	–	0.5 µM	99.5%
